The term IC50 denotes the concentration that gives 50% inhibition.

Drawing on ChEMBL document CHEMBL1135476, “Synthesis and structure-activity relationship study of potent trypanocidal thio semicarbazone inhibitors of the trypanosomal cysteine protease cruzain” (J Med Chem, 2002), this text covers IC50 and Cell survived for 78 molecules.

For one experiment, the target named is Cruzipain (Trypanosoma cruzi, UniProt P25779). As to the kind of experiment: Inhibitory activity against Trypanosoma cruzi cathepsin L-like protease (cruzain) was determined using purified recombinant protein. A digest of the protocol:
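Purified recombinant cruzain (1 nM) preincubated 5 min at room temperature with inhibitor (20-50000 nM; seven concentrations) in 100 mM sodium acetate, 5 mM DTT, pH 5.50. DMSO 0.7% in assay. IC50 read graphically from linear portion of inhibition vs log[I], at least two points in linear range.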

Experiment [1] concerns Trypanosoma cruzi. As to the kind of experiment: Tested for the trypanocidal property against infected host cells (Trypanosoma cruzi) using a cell culture assay. It is filed as functional. Summed up:
(§1)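 Irradiated (5000 rad) J774 macrophages were plated 24 h before infection with ~10^6 T. cruzi Y-strain trypomastigotes per well; the trypomastigotes came from BESM cell culture supernatants. Parasites were removed at 2 h, then compound was given at 10 μM (stocks 10 mM in DMSO) in RPMI-1640 with FCS at 37 °C, 5% CO2, refreshed every 48 h. DMSO blank served as control. Cultures were followed by phase microscopy for up to […], scoring intracellular cycle duration and host-cell survival and toxicity.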

For experiment [2], the system named is Trypanosoma cruzi. In words: Trypanocidal activity in infected host cells. It is filed as functional. Summed up:
as §1

The subject of experiment [3] is Trypanosoma cruzi. In words: Tested for the trypanocidal property against infected host cells (Trypanosoma cruzi) using a cell culture assay. It is filed as functional. Summed up:
as §1

Cruzipain, sequence (P25779 whole entry): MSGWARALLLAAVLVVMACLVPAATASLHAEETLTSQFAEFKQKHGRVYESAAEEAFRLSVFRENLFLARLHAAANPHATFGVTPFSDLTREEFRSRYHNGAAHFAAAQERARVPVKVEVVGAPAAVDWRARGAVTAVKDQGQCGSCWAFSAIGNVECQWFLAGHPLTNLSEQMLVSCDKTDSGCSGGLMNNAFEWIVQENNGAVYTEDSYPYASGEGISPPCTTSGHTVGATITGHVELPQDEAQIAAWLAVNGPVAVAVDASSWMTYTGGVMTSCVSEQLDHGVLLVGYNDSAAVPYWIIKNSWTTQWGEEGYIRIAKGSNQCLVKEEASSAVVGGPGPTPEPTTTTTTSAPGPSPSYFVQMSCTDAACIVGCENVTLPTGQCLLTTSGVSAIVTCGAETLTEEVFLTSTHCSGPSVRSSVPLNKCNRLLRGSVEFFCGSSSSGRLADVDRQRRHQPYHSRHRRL

As to `COc1ccc(/C=N/NC(N)=S)cc1O`, at Cruzipain, the IC50 is more than 10000 nM. Take `NC(=O)N/N=C/c1ccc(-c2ccc(Cl)cc2)o1`: the 50% inhibitory concentration (IC50) at Cruzipain was more than 10000 nM. Take `CC/C(=N\N=C(\N)S)c1cccc(Br)c1`: in the experiment with Trypanosoma cruzi [1], the Cell survived is more than 46 days. With `NC(=S)N1CCC(c2cccc(Br)c2)=N1`, the IC50 on Cruzipain came to 200 nM. Besides, the Cell survived with Trypanosoma cruzi [2] worked out at 5 days.

As to `FC(F)(F)c1ccc(NC(=S)N2CCC(c3cccc(Br)c3)=N2)cc1`, the half-inhibitory concentration (IC50) at Cruzipain is more than 10000 nM. Take `N/C(S)=N/N=C/c1ccc(-c2ccc(Cl)cc2)o1`: the IC50 at Cruzipain amounted to 300 nM. The molecule also showed a Cell survived in the experiment on Trypanosoma cruzi [3] of 15 days. For `CC/N=C(\S)N1CCC(c2cccc(Br)c2)=N1`, the concentration for half-maximal inhibition (IC50) at Cruzipain is more than 10000 nM. Regarding `C/C(=N\NC(N)=O)c1cccc(Cl)c1`, the IC50 at Cruzipain was more than 10000 nM. For the molecule `CC/C(=N\N=C(/S)Nc1ccccc1)c1cccc(Br)c1`, the IC50 on Cruzipain was more than 10000 nM. For the molecule `S=C(NCc1ccco1)N1CCC(c2cccc(Br)c2)=N1`, the IC50 on Cruzipain was more than 10000 nM. In the case of `N/C(S)=N/N=C/c1ccc(-c2cccc(Cl)c2)o1`, the half-inhibitory concentration (IC50) at Cruzipain was 140 nM. As to `NC(=S)N1CCC(c2ccc(Cl)c(Cl)c2)=N1`, the IC50 at Cruzipain amounted to 60 nM. Moreover, the Cell survived in the experiment on Trypanosoma cruzi [2] is more than 41 days. Take `C/C(=N\N=C(\N)S)c1cccc(C(F)(F)F)c1`: the IC50 at Cruzipain turned out to be 170 nM. In addition, the Cell survived in the experiment on Trypanosoma cruzi [2] was determined as 15 days. For `CN(C)c1ccc(/C=N/N=C(/N)S)c2ccccc12`, the IC50 at Cruzipain was more than 10000 nM. For `C/C(=N\NC(N)=O)c1cccc(C(F)(F)F)c1`, the IC50 on Cruzipain is more than 10000 nM.

On to `CC1CN(C(=N)S)N=C1c1cccc(Br)c1` (stereo not drawn), for which, in the experiment on Trypanosoma cruzi [2], the Cell survived is more than 22 days. Regarding `N/C(S)=N/N=C/c1ccc(Cl)c(Cl)c1`, the IC50 at Cruzipain came out at 460 nM. Still for that read-out and setting: to `N/C(S)=N/N=C/c1cc(Cl)cc(Cl)c1` belongs 560 nM; to `C/C(=N\NC(N)=O)c1ccc(Cl)c(Cl)c1`, more than 10000 nM.

As to `CC/C(=N\N=C(\N)S)c1ccccc1`, the IC50 on Cruzipain is more than 10000 nM. Same read-out and setting: to `CC/C(=N\N=C(/S)NC)c1cccc(Br)c1` belongs more than 10000 nM. Regarding `CC/C(=N\NC(N)=O)c1cccc(C(F)(F)F)c1`, the half-inhibitory concentration (IC50) at Cruzipain is more than 10000 nM. Consider `CC/C(=N\NC(N)=O)c1cccc(Cl)c1`, for which, on Cruzipain, the IC50 was more than 10000 nM. Take `C/C(=N\N=C(\N)S)c1cccc(Br)c1`: the Cell survived in the experiment on Trypanosoma cruzi [2] is 22 days. Take `NC(=O)N/N=C/c1ccc(-c2cccc(Cl)c2)o1`: the 50% inhibitory concentration (IC50) at Cruzipain was more than 10000 nM.

`CC/C(=N\N=C(\N)S)c1ccc2cc(OC)ccc2c1`: the half-inhibitory concentration (IC50) at Cruzipain is more than 10000 nM. On to `C/C(=N\N=C(\N)S)c1cc(C(F)(F)F)cc(C(F)(F)F)c1`, for which, on Cruzipain, the IC50 was found to be 60 nM. This molecule also gave a Cell survived with Trypanosoma cruzi [2] of 7 days. As for `CC/C(=N\NC(N)=O)c1cc(C(F)(F)F)cc(C(F)(F)F)c1`, the IC50 on Cruzipain was more than 10000 nM. For `C/C(=N\N=C(\N)S)c1ccc(Br)s1`, the IC50 on Cruzipain was 3800 nM. Same read-out and setting: in the case of `CC/C(=N\N=C(\N)S)c1ccc(Br)cc1` it was more than 10000 nM; in that of `NC(=S)N/N=C/c1ccc(-c2ccc(Br)cc2)o1`, 280 nM; in that of `C/C(=N\N=C(\N)S)c1ccc(Cl)s1`, 1900 nM.

For the molecule `NC(=S)N1CCC(c2cccc(Cl)c2)=N1`, the half-inhibitory concentration (IC50) at Cruzipain worked out at 270 nM. In the experiment on Trypanosoma cruzi [2], this molecule had a Cell survived of 5 days. On to `C/C(=N\N=C(\N)S)c1ccccc1Cl`, for which the IC50 on Cruzipain was more than 10000 nM. Take `CC/C(=N\N=C(\N)S)c1ccc(Cl)cc1Cl`: the IC50 on Cruzipain was more than 10000 nM. In the case of `N=C(S)N/N=C/c1ccccc1C(F)(F)F`, the 50% inhibitory concentration (IC50) at Cruzipain was more than 10000 nM. On to `C/C(=N\NC(N)=O)c1cccc(Br)c1`, for which the 50% inhibitory concentration (IC50) on Cruzipain is more than 10000 nM. On the same count and under the same terms, to `FC(F)(F)c1cccc(NC(=S)N2CCC(c3cccc(Cl)c3)=N2)c1` belongs 1700 nM; to `CCC(NNC(N)=S)c1cccc(Br)c1` (stereo not drawn), more than 10000 nM. For `CC1CN(C(=N)S)N=C1c1cccc(Cl)c1` (stereo not drawn), the IC50 at Cruzipain was determined as 230 nM. The Cell survived with Trypanosoma cruzi [2] was more than 41 days. As to `S=C(Nc1cccc(Cl)c1)N1CCC(c2cccc(Br)c2)=N1`, on Cruzipain, the IC50 amounted to 1000 nM. For the same molecule, the Cell survived in the experiment with Trypanosoma cruzi [2] amounted to 5 days. As to `C/C(=N\N=C(\N)S)c1ccc(Cl)c(Cl)c1`, the IC50 at Cruzipain turned out to be 50 nM. Further, the Cell survived in the experiment on Trypanosoma cruzi [2] was more than 41 days. On to `N=C(S)N/N=C/c1cccc(C(F)(F)F)c1`, for which the IC50 at Cruzipain is 480 nM. Still for that read-out and setting: to `N=C(S)N/N=C/c1cc(C(F)(F)F)cc(C(F)(F)F)c1` belongs 320 nM. The same measure, in the same setting: to `C/C(=N\N=C(\N)S)c1ccccc1Br` belongs 3900 nM; to `CC/C(=N\N=C(/S)NCc1ccco1)c1cccc(Br)c1`, more than 10000 nM. As to `CC/C(=N\N=C(\N)S)c1cccc(Cl)c1`, the IC50 on Cruzipain turned out to be 220 nM. The Cell survived in the experiment on Trypanosoma cruzi [1] was found to be 22 days. For the molecule `COc1ccc2ccccc2c1/C=N/N=C(/N)S`, at Cruzipain, the half-inhibitory concentration (IC50) is 560 nM. The Cell survived in the experiment with Trypanosoma cruzi [1] was 5 days.

For the molecule `S=C(Nc1ccccc1)N1CCC(c2cccc(Br)c2)=N1`, the IC50 on Cruzipain was more than 10000 nM.

Consider `CC1CN(C(=N)S)N=C1c1cccc(C(F)(F)F)c1` (stereo not drawn), for which the 50% inhibitory concentration (IC50) on Cruzipain came to 40 nM. This molecule also yielded a Cell survived with Trypanosoma cruzi [2] of more than 41 days.

In the case of `CC/N=C(\S)N/N=C(\CC)c1cccc(Br)c1`, the IC50 on Cruzipain was more than 10000 nM.

For the molecule `C/N=C(\S)N1CCC(c2cccc(Br)c2)=N1`, on Cruzipain, the concentration for half-maximal inhibition (IC50) was more than 10000 nM. Regarding `N/C(S)=N/N=C/c1cc(C#Cc2ccccc2)cs1`, the concentration for half-maximal inhibition (IC50) on Cruzipain is more than 10000 nM.

Turning to `C/C(=N\N=C(\N)S)c1ccc(N2CCOCC2)cc1`, the half-inhibitory concentration (IC50) at Cruzipain is more than 10000 nM. Consider `CC/C(=N\N=C(/S)NC(C)C)c1cccc(Br)c1`, for which the 50% inhibitory concentration (IC50) on Cruzipain is more than 10000 nM. Regarding `CC/C(=N\N=C(\N)S)c1ccc(OC)cc1`, at Cruzipain, the IC50 is more than 10000 nM.

Consider `CCCCCCNC(=S)N1CCC(c2cccc(Br)c2)=N1`, for which the 50% inhibitory concentration (IC50) at Cruzipain stood at 1400 nM.

As for `CC/C(=N\NC(N)=O)c1ccc(Cl)c(Cl)c1`, the IC50 on Cruzipain is more than 10000 nM. For `CC1CN(C(=N)S)N=C1c1ccc(Cl)c(Cl)c1` (stereo not drawn), on Cruzipain, the IC50 stood at 70 nM. In addition, the Cell survived in the experiment with Trypanosoma cruzi [2] came out at 15 days. For `N=C(S)N1CCC(c2cccc(C(F)(F)F)c2)=N1` the same measures were 80 nM and 5 days.

Turning to `CC/C(=N\NC(N)=O)c1cccc(Br)c1`, the half-inhibitory concentration (IC50) at Cruzipain is more than 10000 nM.

Turning to `CC/C(=N\N=C(/S)NCCN1CCNCC1)c1cccc(Br)c1`, the half-maximal inhibitory concentration (IC50) at Cruzipain was more than 10000 nM. For the molecule `Cn1nc(C(F)(F)F)cc1-c1ccc(/C=N/N=C(/N)S)s1`, the IC50 on Cruzipain turned out to be 7000 nM.

Regarding `N/C(S)=N/N=C/c1cccc(Br)c1`, the IC50 on Cruzipain was found to be 1300 nM. In the experiment with Trypanosoma cruzi [2], this molecule had a Cell survived of 8 days.

As to `S=C(NCCN1CCOCC1)N1CCC(c2cccc(Br)c2)=N1`, the 50% inhibitory concentration (IC50) on Cruzipain is more than 10000 nM. In the case of `NC(=O)N/N=C/c1ccc(-c2ccc(Br)cc2)o1`, the concentration for half-maximal inhibition (IC50) at Cruzipain was more than 10000 nM. `CC/C(=N\N=C(\N)S)c1ccc(Cl)c(Cl)c1`: the IC50 on Cruzipain was 20 nM. In the experiment on Trypanosoma cruzi [2], the Cell survived is 9 days. Regarding `CC/C(=N\N=C(\N)S)c1cccc(F)c1`, on Cruzipain, the half-maximal inhibitory concentration (IC50) was more than 10000 nM.

For the molecule `CC/C(=N\N=C(\N)S)c1cccc(C(F)(F)F)c1`, the 50% inhibitory concentration (IC50) on Cruzipain came to 50 nM. For the same molecule, the Cell survived in the experiment on Trypanosoma cruzi [1] was more than 41 days. As to `COc1cccc(/C(C)=N/N=C(/N)S)c1`, at Cruzipain, the 50% inhibitory concentration (IC50) was more than 10000 nM. With `CC(C)/N=C(\S)N1CCC(c2cccc(Br)c2)=N1`, on Cruzipain, the IC50 is more than 10000 nM. For the molecule `CC/C(=N\N=C(\N)S)c1ccc(Cl)cc1`, the IC50 at Cruzipain is more than 10000 nM.

`CC/C(=N\N=C(\N)S)c1cc(C(F)(F)F)cc(C(F)(F)F)c1`: the half-maximal inhibitory concentration (IC50) on Cruzipain came to 20 nM. In addition, in the experiment on Trypanosoma cruzi [2], the Cell survived amounted to 20 days. On to `N/C(S)=N/N=C/c1cccc(Cl)c1Cl`, for which the IC50 on Cruzipain was more than 10000 nM. As for `COc1ccccc1-c1ccc(/C=N/N=C(/N)S)o1`, at Cruzipain, the 50% inhibitory concentration (IC50) came to 280 nM. Besides, in the experiment with Trypanosoma cruzi [3], the Cell survived stood at 8 days. For `N/C(S)=N/N=C/c1cccn1S(=O)(=O)c1ccccc1`, the half-inhibitory concentration (IC50) at Cruzipain worked out at 2800 nM. On to `CC/C(=N\N=C(/S)Nc1ccc(C(F)(F)F)cc1)c1cccc(Br)c1` (stereo in doubt), for which the half-inhibitory concentration (IC50) at Cruzipain is more than 10000 nM.

For `CC/C(=N\N=C(/S)Nc1ccc(C(F)(F)F)cc1)c1cccc(Br)c1` (stereo in doubt; 5c), the half-inhibitory concentration (IC50) at Cruzipain worked out at 1600 nM. In the experiment on Trypanosoma cruzi [2], this molecule yielded a Cell survived of 5 days.
